In brackets after ≈: the same amount, converted by molar mass.
Tests used:
Assay type in all cases: functional
[1] = system: Aspergillus fumigatus; assay: Antimicrobial activity against Aspergillus fumigatus isolate 47 by oxygen consumption method
[2] = system: Aspergillus fumigatus; assay: Antimicrobial activity against Aspergillus fumigatus isolate 39 by CLSI M38-A2 broth microdilution method
How it was run: (§1)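 CLSI M38-A2 broth microdilution with posaconazole. MIC taken as the lowest concentration with no visible growth at 48 h. C. parapsilosis ATCC 22019 and C. krusei ATCC 6258 were included as QC strains in every run.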

[3] = system: Aspergillus fumigatus; assay: Antimicrobial activity against Aspergillus fumigatus isolate 25 after 24 hrs by Etest; conditions: isolate 25, 24 h
How it was run: (§2)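 Etest strips on RPMI 1640 agar with 2% glucose, pH 7.0, run per manufacturer's instructions. Incubated at 35°C; MIC read at 24 h.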

[4] = system: Aspergillus fumigatus; assay: Antimicrobial activity against Aspergillus fumigatus isolate 27 by oxygen consumption method
How it was run: (§3)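 Conidial suspension in RPMI 1640 broth, 1.5 ml, with two drug concentrations (0.25 and 2 μg/ml). Tubes agitated 12 h at 37°C in a biological oxygen monitor. Available oxygen monitored continuously and quantified to assign the MIC.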

[5] = system: Aspergillus fumigatus; assay: Antimicrobial activity against Aspergillus fumigatus isolate 4 after 24 hrs by Etest; conditions: isolate 4, 24 h
How it was run: (§4)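 Posaconazole Etest strips on RPMI 1640 agar with 2% glucose, pH 7.0, run per the strip maker's instructions. Incubated at 35°C. MIC read at 24 h and at 48 h, matching the time in each line.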

[6] = system: Aspergillus fumigatus; assay: Antimicrobial activity against Aspergillus fumigatus isolate 11 by oxygen consumption method
How it was run: (§5)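 Conidial suspension in RPMI 1640 broth with posaconazole at 0.25 and 2 μg/ml. Tubes agitated 12 h at 37°C in a biological oxygen monitor. Available oxygen was monitored continuously, and the MIC was assigned from the oxygen quantification.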

[7] = system: Aspergillus fumigatus; assay: Antimicrobial activity against Aspergillus fumigatus isolate 5 after 48 hrs by Etest; conditions: isolate 5, 48 h
[8] = system: Aspergillus fumigatus; assay: Antimicrobial activity against Aspergillus fumigatus isolate 32 by CLSI M38-A2 broth microdilution method; how it was run: as §1
[9] = system: Aspergillus fumigatus; assay: Antimicrobial activity against Aspergillus fumigatus isolate 43 by CLSI M38-A2 broth microdilution method
[10] = system: Aspergillus fumigatus; assay: Antimicrobial activity against Aspergillus fumigatus isolate 20 after 48 hrs by Etest; conditions: isolate 20, 48 h
How it was run: (§6)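 Posaconazole Etest strips placed on RPMI 1640 agar with 2% glucose, pH 7.0, and run per the strip maker's instructions. Incubation at 35°C, with the MIC read at 24 h and at 48 h.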

[11] = system: Aspergillus fumigatus; assay: Antimicrobial activity against Aspergillus fumigatus isolate 13 after 48 hrs by Etest; conditions: isolate 13, 48 h; how it was run: as §6
[12] = system: Aspergillus fumigatus; assay: Antimicrobial activity against Aspergillus fumigatus isolate 47 by CLSI M38-A2 broth microdilution method
[13] = system: Aspergillus fumigatus; assay: Antimicrobial activity against Aspergillus fumigatus isolate 23 after 24 hrs by Etest; conditions: isolate 23, 24 h; how it was run: as §2
[14] = system: Aspergillus fumigatus; assay: Antimicrobial activity against Aspergillus fumigatus isolate 3 by oxygen consumption method; how it was run: as §3
[15] = system: Aspergillus fumigatus; assay: Antimicrobial activity against Aspergillus fumigatus isolate 8 after 24 hrs by Etest; conditions: isolate 8, 24 h
[16] = system: Aspergillus fumigatus; assay: Antimicrobial activity against Aspergillus fumigatus isolate 4 after 48 hrs by Etest; conditions: isolate 4, 48 h; how it was run: as §4
[17] = system: Aspergillus fumigatus; assay: Antimicrobial activity against Aspergillus fumigatus isolate 16 by CLSI M38-A2 broth microdilution method
How it was run: (§7)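 Posaconazole broth microdilution follows CLSI M38-A2. The MIC is the lowest concentration with no visible growth at 48 h. Candida parapsilosis ATCC 22019 and Candida krusei ATCC 6258 were included as QC strains in every run.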

[18] = system: Aspergillus fumigatus; assay: Antimicrobial activity against Aspergillus fumigatus isolate 38 after 24 hrs by Etest; conditions: isolate 38, 24 h; how it was run: as §4
[19] = system: Aspergillus fumigatus; assay: Antimicrobial activity against Aspergillus fumigatus isolate 30 after 48 hrs by Etest; conditions: isolate 30, 48 h
How it was run: (§8)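 Etest strips on RPMI 1640 agar with 2% glucose, pH 7.0, run per manufacturer's instructions. Incubated at 35°C; MIC read at 48 h.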

[20] = system: Aspergillus fumigatus; assay: Antimicrobial activity against Aspergillus fumigatus isolate 14 by CLSI M38-A2 broth microdilution method; how it was run: as §7
[21] = system: Aspergillus fumigatus; assay: Antimicrobial activity against Aspergillus fumigatus isolate 8 after 48 hrs by Etest; conditions: isolate 8, 48 h
[22] = system: Aspergillus fumigatus; assay: Antimicrobial activity against Aspergillus fumigatus isolate 30 by oxygen consumption method; how it was run: as §3
[23] = system: Aspergillus fumigatus; assay: Antimicrobial activity against Aspergillus fumigatus isolate 19 after 48 hrs by Etest; conditions: isolate 19, 48 h; how it was run: as §6
[24] = system: Aspergillus fumigatus; assay: Antimicrobial activity against Aspergillus fumigatus isolate 45 by oxygen consumption method
[25] = system: Aspergillus fumigatus; assay: Antimicrobial activity against Aspergillus fumigatus isolate 9 by oxygen consumption method
[26] = system: Aspergillus fumigatus; assay: Antimicrobial activity against Aspergillus fumigatus isolate 49 by oxygen consumption method
[27] = system: Aspergillus fumigatus; assay: Antimicrobial activity against Aspergillus fumigatus isolate 2 by CLSI M38-A2 broth microdilution method; how it was run: as §7
[28] = system: Aspergillus fumigatus; assay: Antimicrobial activity against Aspergillus fumigatus isolate 43 after 24 hrs by Etest; conditions: isolate 43, 24 h; how it was run: as §4
[29] = system: Aspergillus fumigatus; assay: Antimicrobial activity against Aspergillus fumigatus isolate 31 after 24 hrs by Etest; conditions: isolate 31, 24 h; how it was run: as §2
[30] = system: Aspergillus fumigatus; assay: Antimicrobial activity against Aspergillus fumigatus isolate 19 by CLSI M38-A2 broth microdilution method; how it was run: as §7
[31] = system: Aspergillus fumigatus; assay: Antimicrobial activity against Aspergillus fumigatus isolate 32 after 24 hrs by Etest; conditions: isolate 32, 24 h; how it was run: as §4
[32] = system: Aspergillus fumigatus; assay: Antimicrobial activity against Aspergillus fumigatus isolate 42 by CLSI M38-A2 broth microdilution method; how it was run: as §1
[33] = system: Aspergillus fumigatus; assay: Antimicrobial activity against Aspergillus fumigatus isolate 50 after 48 hrs by Etest; conditions: isolate 50, 48 h
[34] = system: Aspergillus fumigatus; assay: Antimicrobial activity against Aspergillus fumigatus isolate 49 after 24 hrs by Etest; conditions: isolate 49, 24 h
[35] = system: Aspergillus fumigatus; assay: Antimicrobial activity against Aspergillus fumigatus isolate 20 by CLSI M38-A2 broth microdilution method
How it was run: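 Reference broth microdilution per CLSI M38-A2. MIC read as absence of visible growth at 48 h. C. parapsilosis ATCC 22019 and C. krusei ATCC 6258 QC strains run in each test session.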

[36] = system: Aspergillus fumigatus; assay: Antimicrobial activity against Aspergillus fumigatus isolate 23 after 48 hrs by Etest; conditions: isolate 23, 48 h; how it was run: as §8
[37] = system: Aspergillus fumigatus; assay: Antimicrobial activity against Aspergillus fumigatus isolate 26 after 48 hrs by Etest; conditions: isolate 26, 48 h; how it was run: as §8
[38] = system: Aspergillus fumigatus; assay: Antimicrobial activity against Aspergillus fumigatus isolate 33 after 24 hrs by Etest; conditions: isolate 33, 24 h; how it was run: as §4
[39] = system: Aspergillus fumigatus; assay: Antimicrobial activity against Aspergillus fumigatus isolate 41 by oxygen consumption method
How it was run: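 Conidial suspension in RPMI 1640 broth, tested at two posaconazole levels (0.25 and 2 μg/ml). Agitated for 12 h at 37°C in a biological oxygen monitor. MIC derived from continuous monitoring and quantification of the available oxygen.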

[40] = system: Aspergillus fumigatus; assay: Antimicrobial activity against Aspergillus fumigatus isolate 10 by oxygen consumption method; how it was run: as §5
[41] = system: Aspergillus fumigatus; assay: Antimicrobial activity against Aspergillus fumigatus isolate 46 after 48 hrs by Etest; conditions: isolate 46, 48 h
[42] = system: Aspergillus fumigatus; assay: Antimicrobial activity against Aspergillus fumigatus isolate 48 by CLSI M38-A2 broth microdilution method
[43] = system: Aspergillus fumigatus; assay: Antimicrobial activity against Aspergillus fumigatus isolate 15 after 48 hrs by Etest; conditions: isolate 15, 48 h; how it was run: as §6
[44] = system: Aspergillus fumigatus; assay: Antimicrobial activity against Aspergillus fumigatus isolate 42 after 24 hrs by Etest; conditions: isolate 42, 24 h; how it was run: as §4

## CC[C@@H]([C@H](C)O)n1ncn(-c2ccc(N3CCN(c4ccc(OC[C@@H]5CO[C@@](Cn6cncn6)(c6ccc(F)cc6F)C5)cc4)CC3)cc2)c1=O [POSACONAZOLE]
[1]
  MIC: ≤ 0.25 µg/mL
[2]
  MIC: 0.06 µg/mL (≈ 0.0856 µM)
[3]
  MIC: 0.25 µg/mL (≈ 0.357 µM)
[4]
  MIC: ≥ 0.5 µg/mL
[5]
  MIC: 0.125 µg/mL (≈ 0.178 µM)
[6]
  MIC: ≤ 0.25 µg/mL
[7]
  MIC: > 16 µg/mL
[8]
  MIC: 0.125 µg/mL (≈ 0.178 µM)
[9]
  MIC: 0.125 µg/mL (≈ 0.178 µM)
[10]
  MIC: 0.25 µg/mL (≈ 0.357 µM)
[11]
  MIC: 0.25 µg/mL (≈ 0.357 µM)
[12]
  MIC: 0.125 µg/mL (≈ 0.178 µM)
[13]
  MIC: 0.25 µg/mL (≈ 0.357 µM)
[14]
  MIC: ≥ 0.5 µg/mL
[15]
  MIC: 0.25 µg/mL (≈ 0.357 µM)
[16]
  MIC: 0.25 µg/mL (≈ 0.357 µM)
[17]
  MIC: 0.125 µg/mL (≈ 0.178 µM)
[18]
  MIC: 0.06 µg/mL (≈ 0.0856 µM)
[19]
  MIC: 0.5 µg/mL (≈ 0.713 µM)
[20]
  MIC: 0.125 µg/mL (≈ 0.178 µM)
[21]
  MIC: 0.25 µg/mL (≈ 0.357 µM)
[22]
  MIC: ≤ 0.25 µg/mL
[23]
  MIC: 0.25 µg/mL (≈ 0.357 µM)
[24]
  MIC: ≥ 0.5 µg/mL
[25]
  MIC: ≤ 0.25 µg/mL
[26]
  MIC: ≥ 0.5 µg/mL
[27]
  MIC: 0.5 µg/mL (≈ 0.713 µM)
[28]
  MIC: ≤ 0.03 µg/mL
[29]
  MIC: 0.06 µg/mL (≈ 0.0856 µM)
[30]
  MIC: 0.5 µg/mL (≈ 0.713 µM)
[31]
  MIC: 0.25 µg/mL (≈ 0.357 µM)
[32]
  MIC: 0.06 µg/mL (≈ 0.0856 µM)
[33]
  MIC: 0.25 µg/mL (≈ 0.357 µM)
[34]
  MIC: 0.5 µg/mL (≈ 0.713 µM)
[35]
  MIC: 0.125 µg/mL (≈ 0.178 µM)
[36]
  MIC: 0.25 µg/mL (≈ 0.357 µM)
[37]
  MIC: 0.25 µg/mL (≈ 0.357 µM)
[38]
  MIC: 0.25 µg/mL (≈ 0.357 µM)
[39]
  MIC: ≤ 0.25 µg/mL
[40]
  MIC: ≤ 0.25 µg/mL
[41]
  MIC: 0.125 µg/mL (≈ 0.178 µM)
[42]
  MIC: 0.125 µg/mL (≈ 0.178 µM)
[43]
  MIC: 0.06 µg/mL (≈ 0.0856 µM)
[44]
  MIC: 0.06 µg/mL (≈ 0.0856 µM)

— ChEMBL document CHEMBL1649256, “Comparison of assessment of oxygen consumption, Etest, and CLSI M38-A2 broth microdilution methods for evaluation of the susceptibility of Aspergillus fumigatus to posaconazole” (2009)
